Laboratory results published in ChEMBL document CHEMBL1667807, “Discovery of imidazo[1,2-b]pyridazines as IKKβ inhibitors. Part 2: improvement of potency in vitro and in vivo” (Bioorg Med Chem Lett, 2011).
The source made the active and inactive calls. The calls are words filed in the database; no cut-off is given here.

What was measured:
[1] = molecular target: T1, Inhibitor of nuclear factor kappa-B kinase subunit beta (Homo sapiens, UniProt O14920); test: Inhibition of purified His-tagged IKK-beta after 15 mins
T1 sequence (O14920 whole entry): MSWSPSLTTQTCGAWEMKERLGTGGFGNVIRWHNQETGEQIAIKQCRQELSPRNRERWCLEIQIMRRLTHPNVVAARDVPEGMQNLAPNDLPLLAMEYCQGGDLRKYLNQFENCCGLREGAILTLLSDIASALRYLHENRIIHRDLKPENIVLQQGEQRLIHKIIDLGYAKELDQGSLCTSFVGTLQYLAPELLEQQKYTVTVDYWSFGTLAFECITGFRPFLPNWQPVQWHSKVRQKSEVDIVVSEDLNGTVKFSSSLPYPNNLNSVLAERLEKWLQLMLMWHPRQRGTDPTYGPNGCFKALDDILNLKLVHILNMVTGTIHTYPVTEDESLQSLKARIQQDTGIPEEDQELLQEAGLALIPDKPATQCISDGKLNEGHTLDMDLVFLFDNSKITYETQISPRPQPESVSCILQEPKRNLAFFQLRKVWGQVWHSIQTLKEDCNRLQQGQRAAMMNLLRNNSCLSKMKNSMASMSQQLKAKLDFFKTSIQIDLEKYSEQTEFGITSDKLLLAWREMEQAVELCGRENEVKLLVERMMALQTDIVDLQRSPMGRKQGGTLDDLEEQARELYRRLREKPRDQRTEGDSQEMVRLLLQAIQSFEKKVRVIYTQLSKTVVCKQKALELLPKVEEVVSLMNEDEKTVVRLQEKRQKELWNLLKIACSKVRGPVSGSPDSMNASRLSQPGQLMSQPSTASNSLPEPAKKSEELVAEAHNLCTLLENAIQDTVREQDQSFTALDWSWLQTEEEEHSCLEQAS

[2] = tested on: Blood; test: Antiinflammatory activity in BALB/c mouse whole blood assessed as inhibition of LPS-induced TNFalpha production by ELISA; type: functional, tissue-based
Outline: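 Mouse whole blood cell suspension stimulated with LPS (medium-only control), incubated 4 h at 37 °C in 5% CO2. Plasma then separated by centrifugation at 4 °C and TNFα measured by ELISA. IC50 derived.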

[3] = Membrane permeability at pH 7.4 by PAMPA assay; type: ADME; details: read-out: permeability
Outline: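 Parallel artificial membrane permeability assay run at pH 7.4. Effective permeability Pe reported in 10^-6 cm/s as the median of three tests.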

[4] = tested on: Mus musculus; test: Antiinflammatory activity in BALB/c mouse assessed as inhibition of LPS-induced TNFalpha production at 30 mg/kg, po after 1 hr by ELISA; type: functional
Outline: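 Male BALB/c mice (7–12 weeks old) dosed orally, vehicle 0.5% methyl cellulose. LPS 0.02 mg/kg in saline given i.v. 30 min after dosing. Plasma separated at 4 °C, stored at −20 °C, and TNFα quantified by ELISA. Percent inhibition recorded.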

[5] = tested on: Plasma; test: Plasma concentration in BALB/c mouse at 30 mg/kg, po after 90 mins; type: ADME, organism-based; design: dose 30 mg/kg
Outline: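 Plasma concentration of compound in mice measured 90 min after a 30 mg/kg oral dose.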

[6] = Metabolic stability of the compound in mouse liver microsomes assessed as compound remaining at 1 uM after 30 mins; type: ADME, Microsome; details: read-out: Stability
Outline: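 Compound at 1 μM incubated 30 min with mouse liver microsomes at 0.1 mg/ml protein. Percent of parent compound remaining reported.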

[7] = molecular target: Serine/threonine-protein kinase D3 (Homo sapiens) (UniProt O94806); test: Inhibition of PKD3 at 0.2 uM
[8] = molecular target: ALK tyrosine kinase receptor (Homo sapiens) (UniProt Q9UM73); test: Inhibition of ALK at 10 uM
[9] = molecular target: Tyrosine-protein kinase JAK2 (Homo sapiens) (UniProt O60674); test: Inhibition of JAK2 at 10 uM
[10] = molecular target: T2, Serine/threonine-protein kinase D2 (Homo sapiens) (UniProt Q9BZL6); test: Inhibition of PKD2 at 10 uM
T2 sequence (whole entry): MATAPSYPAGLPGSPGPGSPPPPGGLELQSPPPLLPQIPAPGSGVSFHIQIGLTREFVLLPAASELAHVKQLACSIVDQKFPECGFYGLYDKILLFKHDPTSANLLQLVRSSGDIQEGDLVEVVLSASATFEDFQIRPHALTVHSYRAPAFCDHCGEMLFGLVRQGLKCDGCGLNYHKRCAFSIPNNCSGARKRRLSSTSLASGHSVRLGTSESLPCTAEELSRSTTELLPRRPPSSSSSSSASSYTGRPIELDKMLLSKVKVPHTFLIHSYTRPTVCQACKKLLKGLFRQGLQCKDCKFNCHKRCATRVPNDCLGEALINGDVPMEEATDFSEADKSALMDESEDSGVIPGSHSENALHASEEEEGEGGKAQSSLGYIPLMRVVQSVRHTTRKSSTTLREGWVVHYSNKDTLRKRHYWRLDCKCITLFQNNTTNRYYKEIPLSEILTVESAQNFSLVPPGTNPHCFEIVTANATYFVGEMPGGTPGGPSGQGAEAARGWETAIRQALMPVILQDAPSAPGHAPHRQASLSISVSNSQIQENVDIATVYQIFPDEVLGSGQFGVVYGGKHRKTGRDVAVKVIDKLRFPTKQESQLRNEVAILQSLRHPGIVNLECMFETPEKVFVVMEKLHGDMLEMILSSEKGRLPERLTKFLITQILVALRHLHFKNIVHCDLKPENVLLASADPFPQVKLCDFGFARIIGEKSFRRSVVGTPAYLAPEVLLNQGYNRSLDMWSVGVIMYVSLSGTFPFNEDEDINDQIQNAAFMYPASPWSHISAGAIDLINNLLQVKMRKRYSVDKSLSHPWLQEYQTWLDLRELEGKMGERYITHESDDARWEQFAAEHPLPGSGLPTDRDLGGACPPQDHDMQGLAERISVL

Tyrosine-protein kinase JAK2 (Homo sapiens), sequence (O60674 whole entry): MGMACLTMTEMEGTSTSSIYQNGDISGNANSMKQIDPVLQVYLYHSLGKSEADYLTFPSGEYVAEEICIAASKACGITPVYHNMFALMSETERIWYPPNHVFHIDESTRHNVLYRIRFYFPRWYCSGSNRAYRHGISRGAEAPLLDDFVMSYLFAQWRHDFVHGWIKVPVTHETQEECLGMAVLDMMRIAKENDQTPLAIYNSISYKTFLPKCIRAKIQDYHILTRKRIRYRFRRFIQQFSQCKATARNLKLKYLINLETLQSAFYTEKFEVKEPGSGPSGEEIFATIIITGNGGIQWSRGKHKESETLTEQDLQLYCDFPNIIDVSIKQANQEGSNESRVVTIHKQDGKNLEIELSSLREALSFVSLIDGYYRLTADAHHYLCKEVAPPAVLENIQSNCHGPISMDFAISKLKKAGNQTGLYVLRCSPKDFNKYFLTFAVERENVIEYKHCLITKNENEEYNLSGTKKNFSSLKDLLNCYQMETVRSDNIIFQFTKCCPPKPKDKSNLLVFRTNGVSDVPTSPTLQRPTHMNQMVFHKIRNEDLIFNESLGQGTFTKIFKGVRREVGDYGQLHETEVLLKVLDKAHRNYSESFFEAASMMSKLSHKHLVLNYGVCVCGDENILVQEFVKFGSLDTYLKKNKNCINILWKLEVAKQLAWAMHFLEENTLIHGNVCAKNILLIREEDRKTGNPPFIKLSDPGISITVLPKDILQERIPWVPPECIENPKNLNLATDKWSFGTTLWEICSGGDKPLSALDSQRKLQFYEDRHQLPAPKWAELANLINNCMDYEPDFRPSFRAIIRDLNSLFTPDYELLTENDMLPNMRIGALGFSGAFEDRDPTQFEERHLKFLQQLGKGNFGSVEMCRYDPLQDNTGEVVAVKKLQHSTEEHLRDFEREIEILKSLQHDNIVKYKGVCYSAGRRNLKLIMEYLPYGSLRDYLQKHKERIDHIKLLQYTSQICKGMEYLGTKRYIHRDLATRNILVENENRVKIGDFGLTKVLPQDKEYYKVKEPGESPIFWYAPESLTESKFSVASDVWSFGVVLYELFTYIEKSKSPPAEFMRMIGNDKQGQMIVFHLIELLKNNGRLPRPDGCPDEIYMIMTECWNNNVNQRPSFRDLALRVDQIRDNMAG
Serine/threonine-protein kinase D3 (Homo sapiens), sequence (O94806 whole entry, looked up): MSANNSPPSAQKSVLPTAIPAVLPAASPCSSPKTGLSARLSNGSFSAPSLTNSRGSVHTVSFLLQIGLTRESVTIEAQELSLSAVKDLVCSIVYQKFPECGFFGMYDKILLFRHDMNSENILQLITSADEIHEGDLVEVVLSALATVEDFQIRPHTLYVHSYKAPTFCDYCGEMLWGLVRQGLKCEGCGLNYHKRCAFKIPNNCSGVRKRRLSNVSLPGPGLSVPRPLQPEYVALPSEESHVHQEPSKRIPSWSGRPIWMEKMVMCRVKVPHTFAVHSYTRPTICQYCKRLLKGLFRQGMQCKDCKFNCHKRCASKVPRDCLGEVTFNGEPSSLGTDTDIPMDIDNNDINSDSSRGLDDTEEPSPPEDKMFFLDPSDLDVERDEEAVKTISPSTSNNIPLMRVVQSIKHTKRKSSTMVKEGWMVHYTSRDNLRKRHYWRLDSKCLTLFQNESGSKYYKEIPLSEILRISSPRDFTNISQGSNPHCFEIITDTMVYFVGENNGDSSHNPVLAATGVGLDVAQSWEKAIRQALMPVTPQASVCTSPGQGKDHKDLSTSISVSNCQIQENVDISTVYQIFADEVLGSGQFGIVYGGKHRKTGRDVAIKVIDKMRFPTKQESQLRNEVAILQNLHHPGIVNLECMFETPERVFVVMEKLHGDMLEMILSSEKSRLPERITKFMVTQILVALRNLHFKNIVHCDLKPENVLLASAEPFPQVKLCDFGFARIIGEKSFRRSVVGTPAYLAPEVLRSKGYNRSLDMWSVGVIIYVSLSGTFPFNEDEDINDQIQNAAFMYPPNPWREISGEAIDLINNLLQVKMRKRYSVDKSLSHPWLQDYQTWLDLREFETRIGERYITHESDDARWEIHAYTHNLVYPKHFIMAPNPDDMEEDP
ALK tyrosine kinase receptor (Homo sapiens), sequence (Q9UM73 19-1620 limits assumed): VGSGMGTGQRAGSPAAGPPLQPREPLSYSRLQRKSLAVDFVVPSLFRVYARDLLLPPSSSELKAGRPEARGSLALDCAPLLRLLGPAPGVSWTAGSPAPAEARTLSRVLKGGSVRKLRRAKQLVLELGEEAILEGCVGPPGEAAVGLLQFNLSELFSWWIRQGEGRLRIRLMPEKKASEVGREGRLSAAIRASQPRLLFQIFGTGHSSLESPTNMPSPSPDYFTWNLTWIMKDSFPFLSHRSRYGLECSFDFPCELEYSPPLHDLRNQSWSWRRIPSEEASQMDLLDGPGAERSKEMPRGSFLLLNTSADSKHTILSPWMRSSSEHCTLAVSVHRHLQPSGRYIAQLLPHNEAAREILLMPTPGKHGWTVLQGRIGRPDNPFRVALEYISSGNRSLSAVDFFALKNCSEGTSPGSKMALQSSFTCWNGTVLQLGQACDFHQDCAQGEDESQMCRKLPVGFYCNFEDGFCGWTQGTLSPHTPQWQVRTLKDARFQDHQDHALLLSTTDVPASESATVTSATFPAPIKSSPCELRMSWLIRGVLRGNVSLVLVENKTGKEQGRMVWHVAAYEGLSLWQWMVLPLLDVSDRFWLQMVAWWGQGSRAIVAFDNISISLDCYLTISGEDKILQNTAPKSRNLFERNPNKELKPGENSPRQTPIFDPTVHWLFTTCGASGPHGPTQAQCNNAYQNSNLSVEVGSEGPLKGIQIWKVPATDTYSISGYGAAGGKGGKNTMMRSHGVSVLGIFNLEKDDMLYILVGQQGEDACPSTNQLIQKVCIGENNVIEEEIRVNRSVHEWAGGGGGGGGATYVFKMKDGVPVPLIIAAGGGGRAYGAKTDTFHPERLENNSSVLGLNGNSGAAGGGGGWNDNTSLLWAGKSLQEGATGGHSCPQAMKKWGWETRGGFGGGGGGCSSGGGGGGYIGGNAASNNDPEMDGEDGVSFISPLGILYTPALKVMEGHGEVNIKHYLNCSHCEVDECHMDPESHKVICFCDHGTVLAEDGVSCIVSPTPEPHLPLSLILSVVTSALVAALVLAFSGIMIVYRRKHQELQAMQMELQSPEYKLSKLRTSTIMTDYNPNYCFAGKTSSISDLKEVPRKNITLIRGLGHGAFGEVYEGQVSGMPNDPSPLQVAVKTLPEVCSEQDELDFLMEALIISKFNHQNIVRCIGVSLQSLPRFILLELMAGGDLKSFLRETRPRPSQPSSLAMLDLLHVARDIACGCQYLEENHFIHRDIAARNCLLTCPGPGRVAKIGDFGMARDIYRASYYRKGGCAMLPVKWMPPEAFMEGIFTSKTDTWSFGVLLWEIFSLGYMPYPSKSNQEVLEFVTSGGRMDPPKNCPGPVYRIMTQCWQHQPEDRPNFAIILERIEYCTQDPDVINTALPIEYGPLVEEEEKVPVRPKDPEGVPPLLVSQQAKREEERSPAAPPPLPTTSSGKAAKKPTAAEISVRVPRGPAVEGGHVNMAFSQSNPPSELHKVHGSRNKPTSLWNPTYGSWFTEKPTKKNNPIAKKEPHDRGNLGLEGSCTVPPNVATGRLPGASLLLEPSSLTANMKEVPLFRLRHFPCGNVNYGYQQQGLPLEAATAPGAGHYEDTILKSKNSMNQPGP

Molecule `O=C(c1ccc(-c2cnc3ccc(NCC4CC4)nn23)cc1)N(C/C=C/c1ccccc1)C[C@@H]1C[C@@H](F)CN1` has an IC50 [1] of 13 nM, an IC50 [2] of 950 nM and a Papp [3] of over 50 ×10⁻⁶ cm/s.
Molecule `O=C(c1ccc(-c2cnc3ccc(NCC4CC4)nn23)cc1)N(C[C@@H]1C[C@@H](F)CN1)c1ccccc1` has an IC50 [1] of 7300 nM.
`CN(C[C@@H]1CCCN1)C(=O)c1ccc(-c2cnc3ccc(NCC4CC4)nn23)cc1` gave an IC50 [1] of 97 nM, an IC50 [2] of 1900 nM and a Papp [3] of 6.1 ×10⁻⁶ cm/s.
For `CC(=O)Nc1ccc(CN(C[C@@H]2C[C@@H](F)CN2)C(=O)c2ccc(-c3cnc4ccc(NCC5CC5)nn34)cc2)cc1`, the IC50 [1] was 15 nM, the IC50 [2] was 2700 nM and the Papp [3] was under 2 ×10⁻⁶ cm/s.
`O=C(O)c1ccc(CN(C[C@@H]2C[C@@H](F)CN2)C(=O)c2ccc(-c3cnc4ccc(NCC5CC5)nn34)cc2)cc1` showed an IC50 [1] of 17 nM, an IC50 [2] of over 10000 nM and a Papp [3] of under 2 ×10⁻⁶ cm/s.
Work on `CCN(C[C@@H]1C[C@@H](F)CN1)C(=O)c1ccc(-c2cnc3ccc(NCC4CC4)nn23)cc1` yielded an IC50 [1] of 18 nM, an IC50 [2] of 230 nM and a Papp [3] of 42 ×10⁻⁶ cm/s. It also gave an inhibition in vivo at 30 mg/kg [4] of 32%, a Cp [5] of 0.15 µg/mL and a remaining at 0.5 h, 1 µM [6] of 33%.
`O=C(c1ccc(-c2cnc3ccc(NCC4CC4)nn23)cc1)N(Cc1ccc(Cl)cc1)C[C@@H]1C[C@@H](F)CN1` showed an IC50 [1] of 17 nM, an IC50 [2] of 1200 nM and a Papp [3] of 39 ×10⁻⁶ cm/s. It also gave an inhibition in vivo at 30 mg/kg [4] of 61%, a Cp [5] of 0.45 µg/mL and a remaining at 0.5 h, 1 µM [6] of 28%.
For `O=C(NC[C@@H]1C[C@@H](F)CN1)c1ccc(-c2cnc3ccc(NCC4CC4)nn23)cc1`, the IC50 [1] was 22 nM, the IC50 [2] was 570 nM and the Papp [3] was 36 ×10⁻⁶ cm/s. The inhibition [7] was 80%.
In the case of `O=C(c1ccc(-c2cnc3ccc(NCC4CC4)nn23)cc1)N(CCO)C[C@@H]1C[C@@H](F)CN1`, the IC50 [1] is reported as 15 nM, the IC50 [2] is reported as 680 nM and the Papp [3] is reported as 15 ×10⁻⁶ cm/s.
For `O=C(NC[C@H]1NCC[C@@H]1F)c1ccc(-c2cnc3ccc(NCC4CC4)nn23)cc1`, the IC50 [1] was 21 nM and the IC50 [2] was 1200 nM.
Molecule `O=C(O)CN(C[C@@H]1C[C@@H](F)CN1)C(=O)c1ccc(-c2cnc3ccc(NCC4CC4)nn23)cc1` has an IC50 [1] of 110 nM, an IC50 [2] of 3900 nM and a Papp [3] of 14 ×10⁻⁶ cm/s.
For `CO[C@H]1CCN[C@@H]1CNC(=O)c1ccc(-c2cnc3ccc(NCC4CC4)nn23)cc1`, the IC50 [1] was 23 nM, the IC50 [2] was 2100 nM and the Papp [3] was 6.5 ×10⁻⁶ cm/s.
In the case of `CN(C[C@@H]1C[C@@H](F)CN1)C(=O)c1ccc(-c2cnc3ccc(NCC4CC4)nn23)cc1`, the IC50 [1] is reported as 42 nM, the IC50 [2] is reported as 480 nM and the Papp [3] is reported as over 50 ×10⁻⁶ cm/s. The inhibition in vivo at 30 mg/kg [4] was 26%, the Cp [5] was 0.34 µg/mL and the remaining at 0.5 h, 1 µM [6] was 50%.
Molecule `CO[C@H]1CN[C@H](CNC(=O)c2ccc(-c3cnc4ccc(NCC5CC5)nn34)cc2)C1` has an IC50 [1] of 71 nM, an IC50 [2] of 2700 nM and a Papp [3] of under 2 ×10⁻⁶ cm/s.
In the case of `O=C(c1ccc(-c2cnc3ccc(NCC4CC4)nn23)cc1)N(Cc1cccc(Cl)c1)C[C@@H]1C[C@@H](F)CN1`, the IC50 [1] is reported as 17 nM, the IC50 [2] is reported as 590 nM and the Papp [3] is reported as over 50 ×10⁻⁶ cm/s. The inhibition in vivo at 30 mg/kg [4] was 40%, the Cp [5] was 0.12 µg/mL and the remaining at 0.5 h, 1 µM [6] was 7%.
In the case of `CN(C)CCNC(=O)c1ccc(-c2cnc3ccc(NCC4CC4)nn23)cc1`, the IC50 [2] is reported as 800 nM, the Papp [3] is reported as over 50 ×10⁻⁶ cm/s and the inhibition in vivo at 30 mg/kg [4] is reported as 10%. It also gave a Cp [5] of 0.39 µg/mL and a remaining at 0.5 h, 1 µM [6] of 71%.
`O=C(c1ccc(-c2cnc3ccc(NCC4CC4)nn23)cc1)N(Cc1ccccc1)C[C@@H]1C[C@@H](F)CN1` gave an IC50 [1] of 12 nM, an IC50 [2] of 400 nM and a Papp [3] of over 50 ×10⁻⁶ cm/s.
In the case of `O=C(NC[C@@H]1CCCN1)c1ccc(-c2cnc3ccc(NCC4CC4)nn23)cc1`, the IC50 [2] is reported as 6800 nM, the Papp [3] is reported as under 2 ×10⁻⁶ cm/s and the inhibition [4] is reported as “inactive”. The Cp [5] was 0.0075 µg/mL, the remaining at 0.5 h, 1 µM [6] was 77% and the inhibition [8] was over 90%. The inhibition [9] was over 90% and the inhibition [10] was over 90%.
With `CCCN(C[C@@H]1C[C@@H](F)CN1)C(=O)c1ccc(-c2cnc3ccc(NCC4CC4)nn23)cc1` the IC50 [1] was 16 nM, the IC50 [2] was 170 nM and the Papp [3] was over 50 ×10⁻⁶ cm/s. For the same molecule, the inhibition in vivo at 30 mg/kg [4] was 52%, the Cp [5] was 0.16 µg/mL and the remaining at 0.5 h, 1 µM [6] was 33%.
